Experiment [1] deals with Mycoplasma pulmonis. The experiment can be described thus: Antibacterial activity against 10^6 CFU/ml Mycoplasma pulmonis MpUR1.1 assessed as viable cell count after 24 hrs. Format: functional. The settings on record: Mycoplasmopsis pulmonis. The gist of the method: (§1)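 For bactericidal testing, cells were exposed to peptides for 2 h or enrofloxacin for 24 h, then plated on solid medium at 37°C under anaerobic conditions. Colonies were read after 4 to 5 days. MBC was the lowest concentration killing 99.9% of cells. Triplicate.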

The test system of experiment [2] is Mycoplasma pulmonis. The experiment can be described thus: Ratio of MBC to MIC for Mycoplasma pulmonis MpUR1.1. The format is functional, Mycoplasmopsis pulmonis. In short, it runs like this: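 MIC came from broth microdilution at 10^6 CFU/ml in Hayflick medium with 5% horse serum. Twofold dilutions ran from 0.4 to 100 µM, with phenol red read-out at 48 h. MBC came from plating after exposure (peptides 2 h, enrofloxacin 24 h) on solid medium at 37°C under anaerobic conditions. MBC was the concentration killing 99.9% of cells, with colonies read at 4 to 5 days.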

Experiment [3] deals with Mycoplasma pulmonis. The experiment can be described thus: Antibacterial activity against 10^6 CFU/ml log-phase Mycoplasma pulmonis MpUR1.1 assessed as viable cell count at 0.4 uM after 1 hr relative to control. Format: functional, Mycoplasmopsis pulmonis. In short, it runs like this: (§2)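 Time-kill on log-phase cells, about 10^6 CFU/ml in Hayflick broth, exposed to a single drug concentration at 37°C. Aliquots were taken at 1, 2 or 24 h, serially diluted and plated for viable counts. Counts were expressed as percent of the untreated culture. Values are the mean of two independent experiments.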

In experiment [4] the test system is Mycoplasma pulmonis. The experiment can be described thus: Antibacterial activity against 10^6 CFU/ml Mycoplasma pulmonis MpUR1.1 after 48 hrs. Format: functional. The settings on record: Mycoplasmopsis pulmonis. In short, it runs like this:
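Mycoplasmas seeded at 10^6 CFU/ml in Hayflick medium with 5% horse serum, with twofold serial drug dilutions (0.4 to 100 µM). Growth was followed by phenol red colour change. MIC was the lowest concentration giving complete growth inhibition at 48 h. Triplicate.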

The test system of experiment [5] is Mycoplasma pulmonis. The experiment can be described thus: Antibacterial activity against 10^6 CFU/ml growth-phase Mycoplasma pulmonis MpUR1.1 assessed as viable cell count after 2 hrs relative to control. The format is functional. The settings on record: Mycoplasmopsis pulmonis. In short, it runs like this:
as §2

Experiment [6] relates to Mycoplasma pulmonis. The experiment can be described thus: Antibacterial activity against 10^6 CFU/ml log-phase Mycoplasma pulmonis MpUR1.1 assessed as viable cell count at 0.4 uM after 24 hrs relative to control. The format is functional, Mycoplasmopsis pulmonis. The gist of the method:
as §2

Experiment [7] has as its system Mycoplasma pulmonis. The experiment can be described thus: Antibacterial activity against 10^6 CFU/ml Mycoplasma pulmonis MpUR1.1 assessed as viable cell count after 2 hrs. Format: functional. To be noted: Mycoplasmopsis pulmonis. In short, it runs like this: as §1
The test system of experiment [8] is Mycoplasma pulmonis. The experiment can be described thus: Antibacterial activity against 10^6 CFU/ml log-phase Mycoplasma pulmonis MpUR1.1 assessed as viable cell count at 6.25 uM after 1 hr relative to control. Format: functional, Mycoplasmopsis pulmonis. In short, it runs like this:
as §2

Experiment [9] concerns Mycoplasma pulmonis. The experiment can be described thus: Antibacterial activity against 10^6 CFU/ml log-phase Mycoplasma pulmonis MpUR1.1 assessed as viable cell count at 6.25 uM after 24 hrs relative to control. Format: functional, Mycoplasmopsis pulmonis. The gist of the method: as §2
For experiment [10], the system named is Mycoplasma pulmonis. The experiment can be described thus: Antibacterial activity against 10^6 CFU/ml log-phase Mycoplasma pulmonis MpUR1.1 assessed as viable cell count at 25 uM after 1 hr relative to control. The format is functional, Mycoplasmopsis pulmonis. The gist of the method:
as §2

The test system of experiment [11] is Mycoplasma pulmonis. The experiment can be described thus: Antibacterial activity against 10^6 CFU/ml log-phase Mycoplasma pulmonis MpUR1.1 assessed as viable cell count at 25 uM after 24 hrs relative to control. Format: functional, Mycoplasmopsis pulmonis. In short, it runs like this:
as §2

Experiment [12] deals with Mycoplasma pulmonis. The experiment can be described thus: Antibacterial activity against 10^6 CFU/ml log-phase Mycoplasma pulmonis MpUR1.1 assessed as viable cell count at 3.12 uM after 24 hrs relative to control. The format is functional, Mycoplasmopsis pulmonis. In short, it runs like this:
as §2

Experiment [13] deals with Mycoplasma pulmonis. The experiment can be described thus: Antibacterial activity against 10^6 CFU/ml log-phase Mycoplasma pulmonis MpUR1.1 assessed as viable cell count at 3.12 uM after 1 hr relative to control. Format: functional, Mycoplasmopsis pulmonis. In short, it runs like this:
as §2

Converted amounts (≈) assume the structure as drawn. The source made the active and inactive calls. Starred links: 1 amine or outer side, 2 acyl side, 3 side chain; linkers in the order of their positions; H or OH if unused. Positions of bridges follow the written chain, without caps; N, C: chain ends. Non-standard residues stand in square brackets, D forms with d. Residues, ends and D or L forms follow the SMILES beside them. X1 = CC(C)CCCCCCCCC[C@H](CC(=O)[*:1])O[*:2]; Orn = NCCC[C@H](N)C(=O)O

In the case of `CCN1CCN(c2cc3c(cc2F)c(=O)c(C(=O)O)cn3C2CC2)CC1` [ENROFLOXACIN], in the experiment on Mycoplasma pulmonis [1], the minimum bactericidal concentration (MBC) (as a rule, the smallest concentration meeting the test's criterion for killing) was determined as 0.29 µg/mL (≈ 0.807 µM). Also, in the experiment with Mycoplasma pulmonis [2], the Ratio was found to be 2. For the same compound, the Activity was 89% in the experiment with Mycoplasma pulmonis [3] and 0.22% in the experiment on Mycoplasma pulmonis [6]. In the experiment with Mycoplasma pulmonis [4], the lowest concentration to inhibit growth (MIC) was 0.14 µg/mL (≈ 0.39 µM). The result with Mycoplasma pulmonis [5] was Active.
As for `CCCCCC[C@H]1OC(=O)CNC(=O)[C@H]([C@H](C)O)NC(=O)[C@H](CO)NC(=O)[C@H]([C@H](C)CC)NC(=O)[C@H](CC(C)C)N(C)C(=O)[C@@H]1C`, the MBC in the experiment with Mycoplasma pulmonis [7] came out at 8.2 µg/mL (≈ 12.5 µM). Also, in the experiment on Mycoplasma pulmonis [2], the Ratio is 31. Besides, the Activity in the experiment with Mycoplasma pulmonis [3] came out at 68%; with Mycoplasma pulmonis [6], 0.05%. In addition, the lowest concentration to inhibit growth with Mycoplasma pulmonis [4] (MIC) was 0.26 µg/mL (≈ 0.396 µM). Further, in the experiment with Mycoplasma pulmonis [5], the result was Active.
For `CC(=O)NC(C)(C)C(=O)N1CCC[C@H]1C(=O)NC(C)(C)C(=O)N[C@@H](C)C(=O)NC(C)(C)C(=O)N[C@@H](C)C(=O)N[C@@H](CCC(N)=O)C(=O)NC(C)(C)C(=O)N[C@H](C(=O)NC(C)(C)C(=O)NCC(=O)N[C@@H](CC(C)C)C(=O)NC(C)(C)C(=O)N1CCC[C@H]1C(=O)N[C@H](C(=O)NC(C)(C)C(=O)NC(C)(C)C(=O)N[C@@H](CCC(=O)O)C(=O)N[C@@H](CCC(N)=O)C(=O)N[C@H](CO)Cc1ccccc1)C(C)C)C(C)C` [ALAMETHICIN], the values for the Activity in the experiment on Mycoplasma pulmonis [8] and in the experiment on Mycoplasma pulmonis [9] were 31% and 0%, respectively. Moreover, the MBC with Mycoplasma pulmonis [7] worked out at 49.1 µg/mL (≈ 25 µM). Besides, the Ratio in the experiment with Mycoplasma pulmonis [2] was 2. Also, the minimum inhibitory concentration (MIC) (in general, the lowest concentration found to suppress growth) against Mycoplasma pulmonis [4] was found to be 12.3 µg/mL (≈ 6.26 µM). Besides, the result in the experiment on Mycoplasma pulmonis [5] was Active.
Consider `CC(C)CCCCCCCCC[C@@H]1CC(=O)N[C@@H](CCC(=O)O)C(=O)N[C@@H](CC(C)C)C(=O)N[C@H](CC(C)C)C(=O)N[C@@H](C(C)C)C(=O)N[C@@H](CC(=O)O)C(=O)N[C@H](CC(C)C)C(=O)N[C@@H](CC(C)C)C(=O)O1` [SURFACTIN] (EL[dL]VD[dL]L; linker N-C via X1), for which the results for the Activity in the experiment on Mycoplasma pulmonis [10] and in the experiment with Mycoplasma pulmonis [11] were 43% and 0.08%, respectively. The minimum bactericidal concentration (MBC) in the experiment with Mycoplasma pulmonis [7] came to 104 µg/mL (≈ 100 µM). In addition, the Ratio with Mycoplasma pulmonis [2] is 2. In the experiment with Mycoplasma pulmonis [4], this compound returned an MIC of 25.9 µg/mL (≈ 25 µM). Besides, the result in the experiment on Mycoplasma pulmonis [5] was Active.
As to `CC(C)C[C@@H]1NC(=O)[C@H](CCCN)NC(=O)[C@H](C(C)C)NC(=O)[C@@H]2CCCN2C(=O)[C@@H](Cc2ccccc2)NC(=O)[C@H](CC(C)C)NC(=O)[C@H](CCCN)NC(=O)[C@H](C(C)C)NC(=O)[C@@H]2CCCN2C(=O)[C@@H](Cc2ccccc2)NC1=O` [GRAMICIDIN S] (cyclo(L[dF]PV[Orn]L[dF]PV[Orn])), the Activity is 0.16% with Mycoplasma pulmonis [12] and 98% in the experiment with Mycoplasma pulmonis [13]. The minimum bactericidal concentration (MBC) with Mycoplasma pulmonis [7] came to 7.1 µg/mL (≈ 6.22 µM). In the experiment on Mycoplasma pulmonis [2], the Ratio worked out at 2. Also, in the experiment with Mycoplasma pulmonis [4], inhibition of growth (MIC) required 3.6 µg/mL (≈ 3.15 µM). The outcome in the experiment with Mycoplasma pulmonis [5] was Active.

The values are drawn from ChEMBL document CHEMBL1142175, “Activities of antimicrobial peptides and synergy with enrofloxacin against Mycoplasma pulmonis” (2007).
